Like-named read-outs stand apart in the source and are kept apart here.
Key:
Ddp1 = conditions: 30 minutes at 37 °C; ref 22c; cited from earlier work
Ddp1 phosphohydrolase = Ddp1 phosphohydrolase (Saccharomyces cerevisiae, UniProt Q99321); assay: Inhibition of His-Ddp1 mediated Ap5A hydrolysis; format: biochemical, yeast; conditions: for inhibition profile of Ddp1 mediated Ap5A hydrolysis (in words): compared with 5PP-IP5, Figures 5b and S4
[1] = Stability in aqueous solution at room temperature; format: physicochemical; conditions: for decomposition in aqueous solution: neutral pH, 40 days at room temperature
protein kinase Akt = protein kinase Akt (Homo sapiens, UniProt P31749); assay: Inhibition of Akt phosphorylation at threonine 308 by PDK1; format: biochemical
protein kinase Akt, sequence (P31749 whole entry): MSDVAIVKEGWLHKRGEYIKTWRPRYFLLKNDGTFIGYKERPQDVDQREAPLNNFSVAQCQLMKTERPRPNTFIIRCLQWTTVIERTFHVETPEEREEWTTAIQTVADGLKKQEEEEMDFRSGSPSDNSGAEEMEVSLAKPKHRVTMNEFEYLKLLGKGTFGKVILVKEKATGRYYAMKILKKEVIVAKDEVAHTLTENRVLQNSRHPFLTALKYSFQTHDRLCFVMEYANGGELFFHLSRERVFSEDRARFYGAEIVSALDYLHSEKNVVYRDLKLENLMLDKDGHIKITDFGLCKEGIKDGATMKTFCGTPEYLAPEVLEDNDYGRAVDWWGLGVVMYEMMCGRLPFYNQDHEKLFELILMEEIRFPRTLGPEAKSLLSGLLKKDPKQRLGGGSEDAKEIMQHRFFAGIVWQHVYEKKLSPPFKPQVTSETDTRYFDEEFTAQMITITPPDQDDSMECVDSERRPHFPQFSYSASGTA
Outline: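 Akt Thr308 phosphorylation was detected by Western blot with a phosphospecific antibody, with a total-Akt blot as loading control. IC50 was determined in three independent experiments.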

[2] = 1H and 31P NMR titration in D2O; format: physicochemical; conditions: D2O with 140mM K+, 10mM Na+, 1mM Mg2+, room temperature

Ddp1 phosphohydrolase, sequence (Q99321 whole entry): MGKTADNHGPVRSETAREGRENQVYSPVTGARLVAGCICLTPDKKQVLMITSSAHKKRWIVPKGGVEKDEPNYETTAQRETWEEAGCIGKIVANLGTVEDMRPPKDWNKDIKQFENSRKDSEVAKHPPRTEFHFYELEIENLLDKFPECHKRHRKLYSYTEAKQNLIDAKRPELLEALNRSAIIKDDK

Row | SMILES | hydrolysis by Ddp1 (Ddp1) | inhibition profile of Ddp1 mediated Ap5A hydrolysis (in words) (Ddp1 phosphohydrolase) | decomposition in aqueous solution [1] | pD of ring inversion (conformational change) [2] | further results
1 | O=P(O)(O)OC1[C@@H](OP(=O)(O)O)[C@@H](OP(=O)(O)O)C(OP(=O)(O)OP(=O)(O)O)[C@H](OP(=O)(O)O)[C@H]1OP(=O)(O)O (stereo partly shown) [1PP-IP5] | completely hydrolysed to IP6 |  |  |  | 
2 | O=P(O)(O)CP(=O)(O)O[C@@H]1[C@@H](OP(=O)(O)O)[C@H](OP(=O)(O)O)[C@H](O)[C@H](OP(=O)(O)O)[C@H]1OP(=O)(O)O [5PCP-IP4] |  | very similar inhibition profiles | no signs of decomposition |  | 
3 | O=P(O)(O)CP(=O)(O)O[C@H]1[C@H](OP(=O)(O)O)[C@@H](OP(=O)(O)O)[C@@H](OP(=O)(O)O)[C@@H](OP(=O)(O)O)[C@@H]1OP(=O)(O)O [5PCP-IP5] |  | very similar inhibition profiles | no signs of decomposition | ~8.8 | IC50 (protein kinase Akt; read-out: IC50, inhibition of Akt phosphorylation at threonine 308, purified inactive Akt and activated PDK1, three independent experiments): 129 nM; decomposition at low or high pD ([1]; pD 2.0 or 13.0, 40 days at room temperature): no detectable decomposition
4 | O=P(O)(O)O[C@H]1[C@@H](OP(=O)(O)O)[C@H](OP(=O)(O)O)[C@@H](OP(=O)(O)OP(=O)(O)O)[C@H](OP(=O)(O)O)[C@H]1OP(=O)(O)O [5PP-IP5, reference compound] | no signs of hydrolysis |  |  | ~8.8 | IC50 (Ddp1 phosphohydrolase): 2500 nM; IC50 (protein kinase Akt): 217 nM
5 | O=P(O)(O)OC1C(OP(=O)(O)O)C(OP(=O)(O)O)C(OP(=O)(O)O)C(OP(=O)(O)O)C1OP(=O)(O)O (stereo not shown) [IP6, inositol hexakisphosphate, reference compound] |  |  |  |  | IC50 in Ddp1 Ap5A hydrolysis relative to 5PP-IP5 (Ddp1 phosphohydrolase; data not shown): more than ten times higher
